Hits are enriched below; roughly 2.3% of the tested compounds scored in any of these assays.
TAAR1 antag – antagonists of human TAAR1; 360,000 compounds, 1.5% hits; inhibition, % at 3 µM; Q96RJ0; CHO RD-HGA16 TAAR1, Fluo-8 calcium fluorescence, antagonist;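 active = inhibition above a per-plate cutoff, the mean inhibition of test compounds on that plate plus 3 SD, cut at about 49% in these data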;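 note: 0% = DMSO plus EC80 beta-PEA response and 100% = DMSO alone without agonist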
Target sequence (Q96RJ0 whole entry, looked up): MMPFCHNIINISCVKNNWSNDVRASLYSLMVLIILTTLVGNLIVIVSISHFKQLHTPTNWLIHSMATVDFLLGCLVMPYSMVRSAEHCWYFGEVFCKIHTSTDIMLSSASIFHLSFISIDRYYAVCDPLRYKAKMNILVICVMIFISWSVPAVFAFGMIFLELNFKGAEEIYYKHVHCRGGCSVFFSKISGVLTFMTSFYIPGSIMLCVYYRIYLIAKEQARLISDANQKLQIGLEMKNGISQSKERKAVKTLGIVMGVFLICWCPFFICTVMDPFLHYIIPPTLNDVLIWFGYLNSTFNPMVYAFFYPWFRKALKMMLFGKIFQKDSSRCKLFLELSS
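Test system: CHO RD-HGA16 cells bearing hTAAR1 | Reagent: β-PEA, EC80 | Compound dosing: 3 µM, single point | Schedule: Dye loading 75 min at 37 °C, then 30 min room temperature | Signal: Calcium fluorescence with Fluo-8 | Evaluation: Percent inhibition of PEA-evoked calcium signal, max/basal emission ratio | Control set: DMSO-only wells and EC80 β-PEA-stimulated wells | Repeats: Singlicate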
V1aR counter – V1a receptor agonism, counter-screen for OXTR agonists | P37288 | CHO-V1R cells, Fluo-8 calcium fluorescence, agonist mode; 0% DMSO, 100% 3 nM vasopressin | activation, % at 3 µM | 320,000 compounds, 0.25% hits;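 active = activation above the mean activation of all tested compounds plus 3 SD, per screening run, cut at about 20% in these data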;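 note: signal is peak over basal fluorescence ratio across a 100 second FLIPR read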
Target sequence (P37288 whole entry, looked up): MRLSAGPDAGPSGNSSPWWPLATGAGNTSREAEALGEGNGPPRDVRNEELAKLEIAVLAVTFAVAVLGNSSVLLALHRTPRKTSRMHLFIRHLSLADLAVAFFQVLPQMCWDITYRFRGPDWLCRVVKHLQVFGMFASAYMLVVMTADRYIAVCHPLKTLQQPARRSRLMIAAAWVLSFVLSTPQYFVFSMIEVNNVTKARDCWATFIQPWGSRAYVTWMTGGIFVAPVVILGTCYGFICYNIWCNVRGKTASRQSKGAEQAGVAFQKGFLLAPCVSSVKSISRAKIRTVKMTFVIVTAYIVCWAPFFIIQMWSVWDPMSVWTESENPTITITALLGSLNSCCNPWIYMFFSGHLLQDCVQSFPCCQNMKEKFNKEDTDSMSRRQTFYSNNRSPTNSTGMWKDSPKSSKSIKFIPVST
OXTR agonist – agonists of human oxytocin receptor; 320,000 compounds, 0.32% hits; P30559; CHO-OTR cells, Fluo-8 calcium fluorescence; normalized: DMSO 0%, oxytocin 100%; activation, % at 3 µM; AID 2435;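 active = activation above the mean of all tested compounds plus 3 SD, cutoff set per screening run, cut at about 20% in these data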;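 note: peak over basal fluorescence ratio from a 100 s FLIPR kinetic read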
TAAR1 agonist – agonists of human TAAR1 | Q96RJ0 | activation, % at 3 µM | CHO RD-HGA16 TAAR1, Fluo-8 calcium fluorescence; vehicle wells 0%, saturating PEA agonist 100% | 360,000 compounds, 0.99% hits;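 active = activation above the mean activation of all test compounds in the run plus 3 SD, cut at about 38% in these data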
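System: CHO RD-HGA16 cells carrying human TAAR1 plus Gα16; Incubation: 17-24 h seeding, 75 min 37 °C dye, 30 min RT; Measured by: Fluo-8 fluorescence, 5 s baseline then 140 s kinetic read; Control set: DMSO and PEA EC100; Replication: single well for each compound.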
OXTR potentiate – human OXTR potentiation. P30559. CHO-OTR cells, Fluo-8 calcium fluorescence, potentiator mode; 0% = oxytocin EC15, 100% = EC100. activation, % at 3 µM. 320,000 compounds, 0.061% hits. AID 2445;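 active = activation above that plate's cutoff, the mean activation of tested compounds plus 3 SD, cut at about 6.6% in these data, passing the limit was not always enough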;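 note: 100% uses oxytocin at 75 nM as the full agonist control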
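Assay system: CHO cell line stably expressing human OTR. Reagent: EC15 oxytocin agonist. Dosing: single dose, 3.0 µM nominal final compound concentration. Timing: compound 6 min at room temperature before oxytocin, 100 s read. Signal: kinetic Fluo-8 calcium fluorescence. Controls: oxytocin EC15 low and EC100 high.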
TAAR1 ag confirm – confirmation of human TAAR1 agonists. shares compounds with TAAR1 agonist. CHO RD-HGA16 TAAR1, Fluo-8 calcium fluorescence; scaled: DMSO 0%, maximal phenethylamine 100%. activation, % at 3 µM. 2,400 compounds, 82% hits;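 active = activation above a cutoff set at the run's mean compound activation plus 3 SD, cut at about 39% in these data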
Ga16 nonsel ag – nonselective agonist in parental cells, TAAR1 agonist counter-screen. 2,400 compounds, 50% hits. CHO-Ga16 parental, Fluo-8 calcium fluorescence; normalized to maximal ATP response, DMSO zero. activation, % at 3 µM. shares compounds with TAAR1 agonist;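 active = activation above the run cutoff, the mean activation over all tested wells plus 3 SD, cut at about 12% in these data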;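 note: 0% = DMSO wells and 100% = maximal ATP response on the peak over basal ratio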
TAAR1 desensitize – human TAAR1 agonist that also desensitizes the receptor. shares compounds with TAAR1 agonist. CHO RD-HGA16 hTAAR1, Fluo-8 calcium, beta-PEA response inhibition. inhibition, % at 3 µM. 2,400 compounds, 46% hits;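 active = inhibition above the run cutoff, the mean inhibition of all test compounds plus 3 SD, cut at about 49% in these data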;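 note: beta-PEA stimulus applied at its EC80; loss of beta-PEA calcium signal after compound pretreatment read as receptor desensitization; 0% = DMSO with beta-PEA at EC80 and 100% = DMSO alone without agonist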
Ga16 nonsel ant – counter-screen for TAAR1 agonists: nonselective Ga16 antagonists. shares compounds with TAAR1 agonist. CHO-Ga16 ATP-induced calcium, Fluo-8 fluorescence. inhibition, % at 3 µM. 2,400 compounds, 39% hits. AID 651952;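 active = inhibition above the plate's mean compound inhibition plus 3 SD, computed per plate, cut at about 22% in these data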;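 note: 0% = EC80 ATP with DMSO and 100% = DMSO wells without ATP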
Numbers without * were called inactive; x = not tested or not shown.

SMILES | TAAR1 antag | V1aR counter | OXTR agonist | TAAR1 agonist | OXTR potentiate | TAAR1 ag confirm | Ga16 nonsel ag | TAAR1 desensitize | Ga16 nonsel ant
Cn1c(=O)c2c(nc(N3CCCCCC3)n2Cc2cccc3ccccc23)n(C)c1=O | 11 | 1 | 1 | 66* | -7 | 72* | 42* | 35 | 28*
C#CCN1C(=O)[C@]2(OCCC=C[C@H]2C)c2ccccc21 | 3 | x | x | 0 | x | x | x | x | x
CCCCN(C=O)c1c(CC)nc2c(OCCOc3ccc(F)cc3)cccn12 | 7 | x | x | 2 | x | x | x | x | x
N#Cc1c(-c2ccccc2Cl)cc(C2CC2)nc1N | 0 | 30* | 36* | 92* | -8 | 100* | 60* | 38 | 16
COCC(=O)N1CCN(C(=O)C(=O)c2cccc(C(F)(F)F)c2)CC1 | -23 | x | x | 5 | x | x | x | x | x
CCN(CCn1cccn1)C(=O)CC1C(=O)NCCN1CCc1ccccc1 (configuration not stated) | 30 | 1 | -1 | 78* | -8 | 93* | 2 | 82* | 2
Fc1ccccc1C1CCN(Cc2nc(CC3CC3)no2)C1 (configuration not stated) | -8 | -1 | -1 | 48* | -2 | 62* | 3 | -3 | 2
N#Cc1cc(C(=O)c2cc(F)ccc2O)cn(-c2nccs2)c1=O | 68* | 84* | 135* | 105* | -18 | 91* | 112* | 67* | 74*
CCOC(=O)C(NCCc1ccccc1)(NC(C)=O)C(F)(F)F (configuration not stated) | x | 1 | 0 | x | -7 | x | 1 | x | 3
COc1ccc(-n2nc(C(=O)NCC(=O)N3CCCCCC3)c3ccccc3c2=O)cc1OC | 6 | 0 | -1 | 7 | -7 | x | x | x | x
Cc1cc(C)n(-c2ccc(C(=O)N3CC(C)OC(C)C3)cc2)n1 (configuration not stated) | -1 | 0 | 2 | 3 | 1 | x | x | x | x
O=C(O)c1cc(NC(=O)c2ccc(Cl)c([N+](=O)[O-])c2)cc(C(=O)O)c1 | 7 | 1 | 0 | 0 | -2 | x | x | x | x
C[C@@H]1Cn2cnc(C(=O)N[C@@H](Cc3c[nH]c4ccccc34)C(=O)OC(C)(C)C)c2C(=O)N1 | 38 | x | x | 12 | x | x | x | x | x
Cc1ccc(NC(=O)CSc2nnnn2C)cc1S(=O)(=O)N1CCCCC1 | -8 | x | x | 2 | x | x | x | x | x
Fc1ccc(-c2cc(C(F)(F)C(F)F)[nH]n2)cc1 | 75* | 32* | 39* | 81* | -21 | 91* | 53* | 74* | 39*
Cc1ccccc1Cn1c(C)c(C(=O)NCc2cccc(Cl)c2)sc1=O | 14 | x | x | 7 | x | x | x | x | x
CCOC(=O)c1c(C)[nH]c(C(=O)CN2C(=O)NC(C)(c3ccc(C)cc3)C2=O)c1C (configuration not stated) | 9 | 20 | 19 | 97* | -25 | 102* | 50* | 58* | 33*
CCCc1cc(=O)[nH]c(SCC(=O)c2ccc3c(c2)NC(=O)CO3)n1 | 5 | 1 | 0 | 54* | 0 | 5 | 7 | -2 | 6
Cc1noc(C)c1COC(=O)c1cccc(S(=O)(=O)N2CCOCC2)c1 | 16 | 2 | 2 | 48* | 0 | 3 | 1 | -1 | 8
O=C(NCc1ccco1)C1C(=O)Nc2ccccc2C(=O)N1C1CCCCC1 (configuration not stated) | 1 | x | x | 1 | x | x | x | x | x
COCCNC(=S)N(C)[C@H]1C[C@H]2c3[nH]c4ccccc4c3CCN2C(=O)[C@H]1[C@H](C)O | -20 | x | x | 2 | x | x | x | x | x
CCN(c1ccccc1)S(=O)(=O)c1ccc(C(=O)N(CCCN(C)C)c2nc3c(C)cccc3s2)cc1 | 29 | 2 | 4 | 43* | -9 | 33 | 16* | 37 | 32*
CCOc1ccc(NS(=O)(=O)c2ccc(NC(=S)NC(=O)C(C)C)cc2)cc1 | 14 | 8 | 9 | 59* | -17 | 42* | 20* | 9 | 17
O=C(O)c1ccc(N/N=C/C2=Cc3ccccc3OC2)cc1 | 8 | 13 | 5 | 89* | -5 | 54* | 39* | 33 | 17
NS(=O)(=O)c1ccc(CCNC(=O)C2CCCN(S(=O)(=O)c3cccnc3)C2)cc1 (configuration not stated) | -29 | 0 | 1 | 1 | -4 | x | x | x | x
SMILES | TAAR1 antag | V1aR counter | OXTR agonist | TAAR1 agonist | OXTR potentiate | TAAR1 ag confirm | Ga16 nonsel ag | TAAR1 desensitize | Ga16 nonsel ant
ClC(Cl)(c1nnnn1-c1ccccc1)c1nnnn1-c1ccccc1 | 38 | 4 | 4 | 58* | -5 | 52* | 24* | 36 | 29*
O=[N+]([O-])c1ccc(-c2nn(-c3ccccc3)cc2/C=N/n2c(-c3ccncc3)n[nH]c2=S)cc1 | -24 | 0 | 1 | 1 | -6 | x | x | x | x
Cn1c(N/N=C\c2cccc(O)c2)cc(=O)n(C)c1=O | 7 | 0 | -1 | 52* | -2 | 77* | 1 | 15 | 5
O=C1c2cccc3c(N4CCCCC4)ccc(c23)C(=O)N1c1ccccc1O | 65* | 41* | 43* | 130* | -36 | 24 | 33* | 36 | 50*
CN(C)S(=O)(=O)c1ccc(C(=O)NCC(=O)N/N=C/c2ccccc2)cc1 | x | 1 | 0 | x | -7 | x | 1 | x | 5
COC(=O)c1ccc(COc2ccc(-c3nnn(CC(N)=O)n3)cc2)cc1 | -4 | 0 | 1 | 3 | -2 | x | x | x | x
Cc1ccc2c(c1)[C@H]1[C@H](CO2)[C@H](c2ccccc2)[C@]2(C)C(=O)N(Cc3ccc(F)cc3)CC(=O)N12 | 34 | 12 | 11 | 62* | -10 | 29 | 19* | 17 | 19
COC(=O)c1ccc(COc2ccc(-c3nn[nH]n3)cc2)cc1 | 17 | 2 | 2 | 51* | -6 | 16 | 11 | 10 | 7
O=C(O)c1ccccc1C(=O)NCCc1ccc(Cl)cc1 | 17 | 1 | 1 | 60* | 3 | 61* | 7 | 27 | 9
Cc1nc(Cl)nc(N(C)c2ccccc2)c1[N+](=O)[O-] | -26 | 0 | -2 | -3 | -8 | x | x | x | x
O=C(CSc1nccc(=O)[nH]1)N1CCc2ccccc2C1 | x | 3 | 1 | x | 0 | x | 1 | x | 6
